According to ChEMBL document CHEMBL4368867 (Medchemcomm, 2018):
pIC50: −log10 of the molar value.

Experiments:
Carbonic anhydrase 9 = Carbonic anhydrase 9 (Homo sapiens, UniProt Q16790); test: Inhibition of human carbonic anhydrase-9 incubated for 15 mins prior to testing by stopped-flow CO2 hydration assay
Carbonic anhydrase 1 = Carbonic anhydrase 1 (Homo sapiens, UniProt P00915); test: Inhibition of human erythrocyte carbonic anhydrase-1 incubated for 15 mins prior to testing by stopped-flow CO2 hydration assay
Sequence of Carbonic anhydrase 1 (P00915 whole entry): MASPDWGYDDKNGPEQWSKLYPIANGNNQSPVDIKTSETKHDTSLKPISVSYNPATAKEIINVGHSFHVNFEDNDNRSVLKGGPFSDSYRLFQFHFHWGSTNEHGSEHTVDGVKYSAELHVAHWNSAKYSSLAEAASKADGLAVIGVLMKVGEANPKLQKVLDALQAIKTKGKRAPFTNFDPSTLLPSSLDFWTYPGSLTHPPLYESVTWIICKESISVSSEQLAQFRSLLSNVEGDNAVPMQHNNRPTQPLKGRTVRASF

Homo sapiens [1] = species: Homo sapiens; test: Selectivity ratio of IC50 for human erythrocyte carbonic anhydrase-1 to IC50 for human carbonic anhydrase-9
Procedure, shortened: (§1)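 Ratio of the CA I or CA II IC50 to the CA IX IC50. hCA IX was purified recombinant protein; CA I and CA II were commercial. Enzyme levels were 50 ng µL−1 for CA I, 1 ng µL−1 for CA II and 3 ng µL−1 for CA IX. Inhibitor in DMSO was preincubated with enzyme for 15 min. Activity was read as stopped-flow CO2 hydration or initial 4-nitrophenyl acetate hydrolysis rates. Triplicates per concentration, mean reported.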

Carbonic anhydrase 2 = Carbonic anhydrase 2 (Homo sapiens, UniProt P00918); test: Inhibition of recombinant human carbonic anhydrase-2 expressed in Escherichia coli incubated for 15 mins prior to testing by stopped-flow CO2 hydration assay
Homo sapiens [2] = species: Homo sapiens; test: Selectivity ratio of IC50 for recombinant human carbonic anhydrase-2 expressed in Escherichia coli to IC50 for human carbonic anhydrase-9; procedure, shortened: as §1

| Structure (SMILES) | pIC50 (Carbonic anhydrase 9) | pIC50 (Carbonic anhydrase 1) | Ratio IC50 (Homo sapiens [1]) | pIC50 (Carbonic anhydrase 2) | Ratio IC50 (Homo sapiens [2]) |
| --- | --- | --- | --- | --- | --- |
| COc1ccc(C(=O)NC(=S)Nc2ccc(S(N)(=O)=O)cc2)cc1 | 9.33 | 6.16 | 1480 | 7.59 | 54.4 |
| COc1ccccc1C(=O)NC(=S)Nc1ccc(S(N)(=O)=O)cc1 | 9.52 | 6.57 | 889 | 8.68 | 6.97 |
| NS(=O)(=O)c1cccc(NC(=S)NC(=O)c2ccc(Cl)cc2)c1 | 7.37 | 5.81 | 36.5 | 6.62 | 5.67 |
| NS(=O)(=O)c1cccc(NC(=S)NC(=O)c2ccc([N+](=O)[O-])cc2)c1 | < 6.98 | 7.22 | – | 6.85 | – |
| NS(=O)(=O)c1cccc(NC(=S)NC(=O)c2ccccc2Cl)c1 | 7.72 | 6.11 | 40.7 | 6.56 | 14.6 |
| NS(=O)(=O)c1ccc(NC(=S)NC(=O)c2ccccc2Cl)cc1 | 8.47 | 6.18 | 193 | 7.64 | 6.68 |
| NS(=O)(=O)c1cccc(NC(=S)NC(=O)c2ccccc2)c1 | 7.59 | 6.06 | 33.7 | 6.78 | 6.47 |
| NS(=O)(=O)c1ccc(NC(=S)NC(=O)c2ccc([N+](=O)[O-])cc2)cc1 | 9.32 | 6.30 | 1050 | 6.13 | 1560 |
| COc1ccccc1C(=O)NC(=S)Nc1cccc(S(N)(=O)=O)c1 | 7.26 | 7.35 | 0.82 | 7.68 | 0.38 |
| NS(=O)(=O)c1ccc(NC(=S)NC(=O)c2ccc(Cl)cc2)cc1 | 8.38 | 6.37 | 102 | 7.89 | 3.13 |
| COc1ccc(C(=O)NC(=S)Nc2cccc(S(N)(=O)=O)c2)cc1 | 7.59 | 6.18 | 26.1 | 6.04 | 35.6 |
| NS(=O)(=O)c1cccc(NC(=S)NC(=O)c2ccc(Cl)cc2Cl)c1 | 8.35 | 5.87 | 304 | 6.02 | 215 |
| NS(=O)(=O)c1ccc(NC(=S)NC(=O)c2ccc(Cl)cc2Cl)cc1 | 9.92 | 6.20 | 5270 | 7.93 | 98.5 |
